Tests used:
[1] = Toxicity in po dosed mouse assessed as mortality after 7 days; conditions: in vivo
[2] = system: Rattus norvegicus; experiment: Hypotensive activity in po dosed spontaneously hypertensive Wistar-Okamoto rat assessed as dose required to cause 30 mmHg fall of blood pressure administered for 5 days; format: functional; conditions: 120 h, read-out: MED
[3] = Toxicity in po dosed Sprague-Dawley rat assessed as mortality after 7 days; format: organism-based; conditions: in vivo
[4] = system: Rattus norvegicus; experiment: Hypotensive activity in spontaneously hypertensive Wistar-Okamoto rat assessed as maximum change in mean blood pressure at 2.5 mg/kg, po relative to control; format: functional
In short: (§1)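 Spontaneously hypertensive Wistar-Okamoto rats, five per dose, received compound orally, dissolved or suspended in 0.5% carboxymethylcellulose. Blood pressure was measured indirectly by tail cuff in restrained conscious rats before dosing and at 2, 4, 6, 8, 12 and 24 h. Maximum change was measured after a single administration and given as mean ± error.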

[5] = system: Rattus norvegicus; experiment: Hypotensive activity in spontaneously hypertensive Wistar-Okamoto rat assessed as maximum change in mean blood pressure at 1 mg/kg, po relative to control; format: functional; in short: as §1
[6] = system: Rattus norvegicus; experiment: Hypotensive activity in spontaneously hypertensive Wistar-Okamoto rat assessed as time required for persistence of hypotensive effect at 2.5 mg/kg, po; format: functional
In short: (§2)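 SHR (Wistar-Okamoto), five per dose, were given an oral dose in 0.5% carboxymethylcellulose. Indirect cuff pressure in restrained conscious rats was read before dosing and at 2, 4, 6, 8, 12 and 24 h. Duration (h) was scored while pressure remained 15 mmHg or more below the initial reading.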

[7] = system: Rattus norvegicus; experiment: Hypotensive activity in spontaneously hypertensive Wistar-Okamoto rat assessed as time required for persistence of hypotensive effect at 1 mg/kg, po; format: functional; in short: as §2
[8] = system: Canis familiaris; experiment: Hypotensive activity in conscious renal hypertensive dog assessed as maximum change in mean blood pressure at 0.5 mg/kg, po measured for 8 hrs relative to control; format: functional, Canis lupus familiaris
In short: (§3)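 Renal hypertensive dogs, conscious, dosed orally in soft gelatin capsules, three dogs per dose. Mean blood pressure was taken indirectly with an Arteriosonde, standing animals in a semi-insonorized room, just before dosing and then hourly for 8 h. Maximum change was measured after a single administration and given as mean ± error.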

[9] = system: Canis familiaris; experiment: Hypotensive activity in conscious renal hypertensive dog assessed as maximum change in mean blood pressure at 1 mg/kg, po measured for 8 hrs relative to control; format: functional, Canis lupus familiaris; in short: as §3
[10] = system: Canis familiaris; experiment: Hypotensive activity in conscious renal hypertensive dog assessed as time required for persistence of hypotensive effect at 0.5 mg/kg, po measured for 8 hrs; format: functional, Canis lupus familiaris
In short: (§4)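 Conscious renal hypertensive dogs received single oral doses in soft gelatin capsules, three per dose. Indirect standing blood pressure was read before dosing and hourly to 8 h. Duration (h) was the time the pressure stayed 15 mmHg or more below the initial value, which was taken as persistence of the hypotensive effect.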

[11] = system: Canis familiaris; experiment: Hypotensive activity in conscious renal hypertensive dog assessed as time required for persistence of hypotensive effect at 1 mg/kg, po measured for 8 hrs; format: functional, Canis lupus familiaris; in short: as §4

With `CCC(CC)N/C(=N\O)Nc1cccnc1` the LD50 at 168 h [1] was greater than 1000 mg/kg and the minimal effective dose [2] was 50 mg/kg.

For `N#CN/C(=N\Cc1ccccc1)Nc1ccncc1`, the LD50 at 168 h [1] was 600 mg/kg and the minimal effective dose [2] was 5 mg/kg.

Work on `Cn1nc(-c2ccc(Cl)cc2)cc1N/C(=N/C#N)NC(C)(C)C` yielded an LD50 at 168 h [1] greater than 1000 mg/kg and a minimal effective dose [2] greater than 50 mg/kg.

For `CO/N=C(/Nc1cccnc1)NC(C)(C)C`, the LD50 at 168 h [1] was greater than 1000 mg/kg and the minimal effective dose [2] was 50 mg/kg.

With `CCCC(C)(C)/N=C(\NC#N)Nc1cccnc1` the LD50 at 168 h [1] was greater than 1000 mg/kg and the minimal effective dose [2] was 1 mg/kg.

With `N#CN/C(=N\CCc1ccccc1)Nc1cccnc1` the LD50 at 168 h [1] was greater than 1000 mg/kg and the minimal effective dose [2] was 50 mg/kg.

For `CC(C)(C)C(C)(C)/N=C(\NC#N)Nc1cccnc1`, the LD50 at 168 h [1] was greater than 1000 mg/kg and the minimal effective dose [2] was 50 mg/kg.

`NNc1nncc2ccccc12` [HYDRALAZINE] gave an LD50 at 168 h [3] of 107 mg/kg, an Activity [4] of -64 mmHg and an Activity [5] of -36 mmHg. The Time [6] was greater than 8 h, the Time [7] was 4 h and the Activity [8] was -21 mmHg. The Activity [9] was -42 mmHg, the Time [10] was 2 h and the Time [11] was 6 h.

Work on `CCC/N=C(\NC#N)Nc1cccnc1` yielded an LD50 at 168 h [1] greater than 1000 mg/kg and a minimal effective dose [2] of 20 mg/kg.

`CCCCC(CC)C/N=C(\NC#N)Nc1cccnc1` (configuration not stated) gave an LD50 at 168 h [1] greater than 1000 mg/kg and a minimal effective dose [2] greater than 50 mg/kg.

Work on `CC(C)C(C)(C)/N=C(\NC#N)Nc1ccncc1` yielded an LD50 at 168 h [1] of 1000 mg/kg and a minimal effective dose [2] of 20 mg/kg.

`CC(C)(C)N/C(=N\O)Nc1cccnc1` showed an LD50 at 168 h [1] of 1000 mg/kg and a minimal effective dose [2] greater than 35 mg/kg.

Work on `CCC(C)(C)N/C(=N\C#N)Nc1cc(C)nc2ccccc12` yielded an LD50 at 168 h [1] greater than 1000 mg/kg and a minimal effective dose [2] of 10 mg/kg.

Compound `CC(C)(C)CC(C)(C)/N=C(\NC#N)Nc1cccnc1` has an LD50 at 168 h [1] greater than 1000 mg/kg and a minimal effective dose [2] of 50 mg/kg.

Work on `CCC(C)(C)N/C(=N\C#N)Nc1cc(-c2ccc(Cl)cc2)nn1C` yielded an LD50 at 168 h [1] greater than 1000 mg/kg and a minimal effective dose [2] of 50 mg/kg.
